Experimental data published in ChEMBL document CHEMBL4177709, “Design, synthesis and evaluation against Mycobacterium tuberculosis of azole piperazine derivatives as dicyclotyrosine (cYY) mimics” (Bioorg Med Chem, 2018).
Values after ≈ are worked out from the molar mass of the structure shown. Active and inactive are the calls of the source. The rule behind the calls is not given here.

Assays:
[1] = Binding affinity to Mycobacterium tuberculosis CYP121A1 by UV-visible spectrophotometric titration method
How it was run: (§1)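 Purified CYP121A1 (3-4 μM) titrated at 28 °C in 100 mM KPi, 200 mM KCl, 0.004% Triton X-100, pH 7.85, with small aliquots of ligand from DMSO stocks. UV-visible spectra recorded 250-800 nm. Difference spectra give peak-minus-trough absorbance change, plotted against [ligand]. Kd obtained by hyperbolic or Hill fit, averaged over triplicate titrations.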

[2] = test system: Mycobacterium tuberculosis; assay: Antibacterial activity against Mycobacterium tuberculosis H37Rv after 7 days by resazurin microtiter assay; format: functional; conditions: 168 h
How it was run: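 M. tuberculosis H37Rv grown at 37 °C in 7H9 with 10% OADC to mid-log (OD600 0.4-0.6), adjusted to McFarland no.1 and diluted 1:20. Compounds from DMSO stocks serially diluted in 7H9/OADC to final 0.39-100 µg/mL; rifampicin 0.004-1 µg/mL as control. After 7 days at 37 °C, 0.01% resazurin added; fluorescence (530/590 nm) read 24 h later.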

[3] = test system: Mycobacterium tuberculosis; assay: Binding affinity to Mycobacterium tuberculosis CYP121A1 assessed as red shift in heme soret peak up to 300 uM by UV-visible spectrophotometric titration method; how it was run: as §1
[4] = test system: Mycobacterium tuberculosis; assay: Binding affinity to Mycobacterium tuberculosis CYP121A1 assessed as red shift in heme soret peak up to 500 uM by UV-visible spectrophotometric titration method; how it was run: as §1
[5] = test system: Mycobacterium tuberculosis; assay: Binding affinity to Mycobacterium tuberculosis CYP121A1 assessed as red shift in heme soret peak up to 250 uM by UV-visible spectrophotometric titration method; how it was run: as §1
[6] = test system: Mycobacterium tuberculosis; assay: Binding affinity to Mycobacterium tuberculosis CYP121A1 assessed as blue shift in heme soret peak up to 1750 uM by UV-visible spectrophotometric titration method; how it was run: as §1

| SMILES | Kd [1] | MIC90 [2] | Activity [3] | Activity [4] | Activity [5] | Activity [6] |
| --- | --- | --- | --- | --- | --- | --- |
| O=C(Cn1ccnc1)N1CCN(Cc2ccc(F)cc2)CC1 | 1140 µM | > 100 µg/mL |  |  |  |  |
| O=C1CN(CCCn2ccnc2)CCN1Cc1ccc(F)cc1 | 226 µM | > 100 µg/mL | Active |  |  |  |
| COc1ccc(CN2CCN(CCCn3ccnc3)CC2=O)cc1 | 309 µM | > 100 µg/mL |  | Active |  |  |
| COc1ccc(CN2CCN(Cc3ccc(OC)cc3)C(Cn3cncn3)C2)cc1 (stereo not given) | 1300 µM | 100 µg/mL (≈ 245 µM) |  |  |  |  |
| O=C1CN(CCCn2ccnc2)CCN1Cc1ccc(Cl)cc1Cl | 967 µM | 100 µg/mL (≈ 272 µM) |  |  |  |  |
| c1ccc(CN2CCN(Cc3ccccc3)C(Cn3cncn3)C2)cc1 (stereo not given) | 1830 µM | > 100 µg/mL |  |  |  |  |
| O=C1CN(CCCn2ccnc2)CCN1Cc1ccc(Cl)cc1 | 81.3 µM | > 100 µg/mL |  |  | Active |  |
| COc1cc(CN2CCN(Cc3cc(OC)cc(OC)c3)C(Cn3ccnc3)C2)cc(OC)c1 (stereo not given) | 1440 µM | 12.5 µg/mL (≈ 26.8 µM) |  |  |  |  |
| c1ccc(CN2CCN(Cc3ccccc3)C(Cn3ccnc3)C2)cc1 (stereo not given) |  | 50 µg/mL (≈ 144 µM) |  |  |  |  |
| O=C(Cn1cncn1)N1CCN(Cc2ccc(F)cc2)CC1 | 960 µM | > 100 µg/mL |  |  |  |  |
| O=C(Cn1cncn1)N1CCN(Cc2ccc(Cl)cc2Cl)CC1 | 417 µM | > 100 µg/mL |  |  |  | Active |
